{"data": "Results gathered from unrelated publications", "target": "Rhodopsin kinase GRK1 (GRK1, Homo sapiens, UniProt Q15835)", "Sequence (Q15835 1-563, as in one of the studies)": "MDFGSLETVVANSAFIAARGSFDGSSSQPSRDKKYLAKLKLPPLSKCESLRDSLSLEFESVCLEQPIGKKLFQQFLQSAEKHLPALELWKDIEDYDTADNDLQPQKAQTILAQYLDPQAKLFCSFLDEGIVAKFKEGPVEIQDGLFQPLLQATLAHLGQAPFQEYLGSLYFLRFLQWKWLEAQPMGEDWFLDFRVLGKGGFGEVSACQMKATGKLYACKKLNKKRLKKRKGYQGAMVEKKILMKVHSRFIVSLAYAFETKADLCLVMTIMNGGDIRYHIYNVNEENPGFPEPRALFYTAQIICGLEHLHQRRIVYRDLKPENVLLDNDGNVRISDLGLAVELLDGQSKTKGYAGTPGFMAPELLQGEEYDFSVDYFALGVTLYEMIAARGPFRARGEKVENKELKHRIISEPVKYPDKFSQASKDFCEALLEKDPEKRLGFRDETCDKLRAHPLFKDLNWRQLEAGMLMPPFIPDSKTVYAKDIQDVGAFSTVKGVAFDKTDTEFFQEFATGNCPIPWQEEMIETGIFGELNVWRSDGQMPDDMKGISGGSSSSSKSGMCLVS", "note": "Each line is one published result; the experiments were not run side by side."}
{"SMILES": "c1cncc(-c2cccc(Nc3nccc(NC4CCCCC4)n3)c2)c1", "observed": "binding", "technique": "competition with immobilised ligand", "concentration": "10 µM", "remaining binding [%]": 44}
{"SMILES": "CS(=O)(=O)NCC[C@H](NC(=O)c1cncc2c1cnn2-c1ccc(F)cc1)c1ccnc(S(C)(=O)=O)c1", "observed": "cell-free assay", "technique": "competition with immobilised ligand", "concentration": "1 µM", "remaining binding [%]": 100}
{"SMILES": "O=C(NCCCN1CCOCC1)c1ccc(Nc2nccc(-c3cc4ccccc4s3)n2)cc1", "observed": "binding", "technique": "competition with immobilised ligand", "concentration": "1 µM", "remaining binding [%]": 74}
{"SMILES": "CN(CCCC(F)(F)F)c1nccc(-c2cnn3ncccc23)n1", "observed": "binding", "concentration": "1 µM", "remaining binding [%]": 100}
{"SMILES": "Cn1cc(Cl)c2c(Oc3c(F)cc(Nc4cc(Cl)nc(N)n4)cc3F)ccnc21", "observed": "cell-free assay", "technique": "competition with immobilised ligand", "concentration": "0.1 µM", "remaining binding [%]": 92}
{"SMILES": "CN(C)c1nccc(-c2cnn3ncccc23)n1", "observed": "binding", "concentration": "1 µM", "remaining binding [%]": 79}
{"SMILES": "CCC(=O)N[C@@H]1CC[C@H](C(=O)N(C)c2ccc(-c3nc4ccccc4o3)cc2)C1", "observed": "cell-free assay", "technique": "competition with immobilised ligand", "concentration": "1 µM", "remaining binding [%]": 76}
{"SMILES": "COc1cnc(Nc2cccc(S(N)(=O)=O)c2)nc1N1CCN(c2ccccc2)CC1", "observed": "binding", "technique": "competition with immobilised ligand", "concentration": "1 µM", "remaining binding [%]": 99}
{"SMILES": "N[C@H]1CCN(c2nccc(-c3cnn4ncccc34)n2)C1", "observed": "binding", "concentration": "1 µM", "remaining binding [%]": 100}
{"SMILES": "CC(=O)N1CCC(c2ccc(C(=O)NC3=NCCN3)cc2C(F)(F)F)CC1", "observed": "cell-free assay", "technique": "competition with immobilised ligand", "concentration": "1 µM", "remaining binding [%]": 95}
{"SMILES": "O=C(NCC1CCOCC1)c1n[nH]cc1NC(=O)c1c(F)cccc1F", "observed": "binding", "technique": "competition with immobilised ligand", "concentration": "1 µM", "remaining binding [%]": 77}
{"SMILES": "O=C(NCCCN1CCOCC1)c1ccc(Nc2ncc(Cl)c(-c3ccc(Cl)s3)n2)cc1", "observed": "binding", "technique": "competition with immobilised ligand", "concentration": "1 µM", "remaining binding [%]": 100}
{"SMILES": "C=CC(=O)N1CCC(C(=O)NCC(=O)N2CCN(c3nc(-c4cnc(N)nc4C(F)F)nc(N4CCOCC4)n3)CC2)CC1", "observed": "binding", "technique": "competition with immobilised ligand", "concentration": "1 µM", "remaining binding [%]": 67}
{"SMILES": "CN([C@@H]1CCc2c(CC(=O)O)c3cc(S(C)(=O)=O)ccc3n2C1)S(=O)(=O)c1ccc(F)cc1", "observed": "cell-free assay", "technique": "competition with immobilised ligand", "concentration": "1 µM", "remaining binding [%]": 70}
{"SMILES": "CC1CCCN1c1nccc(-c2cnn3ncccc23)n1 (stereo not shown)", "observed": "binding", "concentration": "1 µM", "remaining binding [%]": 82}
{"SMILES": "CS(=O)(=O)N1CCCC(NC(=O)[C@H](CCC2CCCCC2)NC(=O)c2ccc(CNc3ncnc4c3nnn4-c3ccccc3)cc2)C1 (stereo partly shown)", "observed": "cell-free assay", "technique": "competition with immobilised ligand", "concentration": "0.1 µM", "remaining binding [%]": 94}
{"SMILES": "COc1ncc2cc3ccccc3nc2c1C#N", "observed": "cell-free assay", "technique": "competition with immobilised ligand", "concentration": "5 µM", "remaining binding [%]": 98}
{"SMILES": "C[C@@H]1CCN(c2nccc(-c3cnn4ncccc34)n2)C1", "observed": "binding", "concentration": "1 µM", "remaining binding [%]": 77}
{"SMILES": "COc1cnc(Nc2cccc(S(N)(=O)=O)c2)nc1N1CCN(c2ccccc2)C(=O)C1", "observed": "binding", "technique": "competition with immobilised ligand", "concentration": "1 µM", "remaining binding [%]": 97}
